Results gathered from unrelated publications.
Each line is one published result; the experiments were not run side by side.
Target: Vascular endothelial growth factor receptor 2 (KDR, Homo sapiens, UniProt P35968)
Observed: enzyme activity
Action: inhibitor

CC(C)(O)[C@H]1CC[C@H](Nc2ccc3ncc(-c4cccc(C(F)(F)F)c4)n3n2)CC1
remaining activity (1 µM): 91.5%

COc1ccc(C=NNC(=O)c2sc(Nc3ccccc3)c(C(=O)Nc3ccc(OC)cc3)c2NC(C)=O)cc1
remaining activity (0.1 µM): 79.4%

Cc1cnc(NC2CCOCC2)nc1-n1cnc(C(=O)NC(CN)c2cc(F)cc(Cl)c2)c1 (stereo not shown)
remaining activity (radiometric; 1 µM): 85%

Cc1[nH]c(/C=C2\C(=O)Nc3ccc(F)cc32)c(C)c1C(=O)N[C@H]1CCN(C(=O)N(C)C)C1
remaining activity (0.1 µM): 10%

CC(C)(C)c1nc(-c2cccc(NS(=O)(=O)c3c(F)cccc3F)c2F)c(-c2ccnc(N)n2)s1
remaining activity (radiometric; 1 µM): 82%

COc1cc(Cl)c(C(=O)N[C@@H](CN[C@H]2CC[C@@H](N)CC2)Cc2ccc(C#N)cc2)cc1-c1ccc(CN[C@H](C)c2ccc(C)cc2)o1
remaining activity (1 µM): 82%

COc1ccc(NC(=O)c2c(Nc3ccccc3)sc(C#N)c2NC(=O)CNc2ccc(Cl)cc2)cc1
remaining activity (100 µM): 16.5%

O=C(Nc1cnn(-c2csc(C(=O)NC3COC3)c2)c1)Nc1c(F)cccc1Cl
remaining activity (5 µM): 88.3%

CCN(CC)c1ccc(C2=NNC(=O)CC2C)cc1[N+](=O)[O-] (stereo not shown)
remaining activity (10 µM): 99%

O=C(Nc1cnn(-c2csc(C(=O)NC3COC3)c2)c1)Nc1ccccc1Cl
remaining activity (5 µM): 95.2%

COc1ccc(NC(=O)c2c(Nc3ccccc3)sc(C#N)c2NC(=O)CNc2ccc([N+](=O)[O-])cc2)cc1
remaining activity (0.1 µM): 86.1%

CC(C)(C)c1nc2c(s1)c1nc(N)ncc1c1ccc(NS(=O)(=O)c3c(F)cccc3F)c(F)c12
remaining activity (radiometric; 1 µM): 95%

CCCOc1ccc(OC)c(F)c1C(=O)c1ccc(C(=O)N[C@@H]2CNC[C@H]2NC(=O)c2ccc3[nH]ncc3c2)cc1
remaining activity (10 µM): 74%
